# Reference: ChEMBL document CHEMBL5104115, “Design, synthesis of novel triptolide-glucose conjugates targeting glucose Transporter-1 and their selective antitumor effect” (Eur J Med Chem, 2022)
# Active and inactive are the calls of the source. The calls are words filed in the database; no cut-off is given here.
# Columns and labels:
# [1] = Stability in mouse serum assessed as unchanged fraction measured after 72 hrs by HPLC analysis relative to control; format: ADME, cell-free; details: read-out: Stability
# How it was run: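 15 µM test agent incubated with human or mouse serum at 37 °C for 0, 0.5, 1, 8, 12, 18, 60 and 72 h. Samples stored at −80 °C, protein precipitated with 200 µL methanol, vortexed and sonicated 5 min. Intact agent and released triptolide measured by HPLC at 220 nm, in duplicate.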
# [2] = Toxicity in BALB/c nude mouse xenografted with human NCI-H1975 cells assessed as diarrhea at 1 to 2 mg/kg administered ip, qd for 2 weeks; details: in vivo, 336 h
# NCI-H460 [3] = assay: Induction of apoptosis in human NCI-H460 cells assessed as necrotic cells at 1 uM measured after 48 hrs by Annexin V-FITC/PI staining method (reference value: 1.62%); format: functional
# NCI-H1975 [4] = assay: Antitumor activity against human NCI-H1975 cells xenografted in BALB/c nude mouse assessed as tumor growth inhibition at 1 mg/kg, ip, qd for 2 weeks relative to control; details: NCI-H1975, 336 h, read-out: TGI
# NCI-H1975 [5] = assay: Cytotoxicity against human NCI-H1975 cells transfected with OE overexpressing Glut1assessed as decrease in cell viability incubated for 72 hrs by MTT assay; format: functional, cell-based; details: NCI-H1975, 72 h
# How it was run: (§1)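 Stable Glut-1 knockdown (KD1, KD2, vector KD V) or overexpression (OE, vector OE V) NCI-H1975 cells made by 12 h lentiviral infection, 72 h culture, then 14 days puromycin selection; Glut-1 confirmed by Western blot. Cells seeded at 4000/well overnight, dosed over a concentration range or DMSO for 72 h. MTT read at 570 nm; IC50 from ≥3 replicates.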
# NCI-H1975 [6] = assay: Cytotoxicity against Glut1 knocked down human NCI-H1975 cells transfected with KD1 assessed as decrease in cell viability incubated for 72 hrs by MTT assay; format: functional, cell-based; details: NCI-H1975, 72 h; how it was run: as §1
# [7] = Toxicity in BALB/c nude mouse xenografted with human NCI-H1975 cells assessed as morphological changes in testis at 1 mg/kg administered ip, qd for 2 weeks; details: in vivo, 336 h
# [8] = AUC (0 to 3 hrs) in NCI-H1975 tumor bearing nude mouse model serum at 1 mg/kg, iv; format: ADME, organism-based; design: time < 3 hr, dose 1 mg/kg, route iv
# [9] = Cytotoxicity against human L02 cells incubated for 72 hrs by MTT assay; format: toxicity, cell-based
# How it was run: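 Cells seeded at 4000/well, incubated overnight, then exposed to a range of concentrations, or DMSO vehicle, for 72 h. MTT (5 mg/mL solution) added for 4 h and formazan dissolved in DMSO. Absorbance read at 570 nm, and IC50 derived from the curves. Tumor lines were grown in RPMI 1640; HUVEC, HaCaT and LO2 were grown in DMEM, each with 10% FBS at 37 °C and 5% CO2.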
# [10] = Drug distribution in NCI-H1975 tumor bearing nude mouse model assessed as tumor to heart ratio of triptolide metabolite at 2 mg/kg, iv by LC-MS analysis; format: ADME, organism-based; details: in vivo
# How it was run: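 NCI-H1975 xenograft mice, tumors about 500 mm3, 3 per group, fasted 12 h with water available. Given 2 mg/kg iv and sacrificed 1 h later. Heart, liver, lung, kidney and tumor weighed and flash-frozen. 1.0 g tissue homogenized in 2.0 mL saline, methanol-precipitated, reconstituted. Parent, triptolide succinate and triptolide measured by LC-MS; tumor/organ ratios calculated.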
# [11] = Toxicity in BALB/c nude mouse xenografted with human NCI-H1975 cells assessed as irregular spermatogenic tubules at 2 mg/kg administered ip, qd for 2 weeks; details: in vivo, 336 h
# NCI-H460 [12] = assay: Induction of ROS accumulation in human NCI-H460 cells measured upto 20 uM after 42 to 48 hrs by DCFH-DA staining based flow cytometric analysis; format: functional, cell-based; details: time 42-48 hrs
# How it was run: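 NCI-H460 cells exposed 42 h or 48 h. Cells suspended in 1% BSA DPBS, loaded with DCFH-DA (0.2 µL of 10 mM stock per 200 µL) for 30 min in the dark, washed, analyzed by flow cytometry. DCF fluorescence expressed as percentage relative to untreated control from histograms, ≥3 replicates.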
# [13] = Toxicity in BALB/c nude mouse xenografted with human NCI-H1975 cells assessed as degeneration of inter tube connective tissue at 2 mg/kg administered ip, qd for 2 weeks; details: in vivo, 336 h
# NCI-H460 [14] = assay: Induction of mitochondrial membrane potential loss in human NCI-H460 cells by flow cytometric analysis; format: functional, cell-based
# How it was run: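 Treated NCI-H460 cells suspended in 1% BSA DPBS and stained with TMRE (from a 1 mM stock) for 20 min in the dark. Cells then washed and resuspended in 1% BSA DPBS. Relative TMRE fluorescence intensity taken as the readout of membrane potential.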
# [15] = Toxicity in BALB/c nude mouse xenografted with human NCI-H1975 cells assessed as morphological change in lung at 1 to 2 mg/kg administered ip, qd for 2 weeks; details: in vivo, 336 h
# NCI-H460 [16] = assay: Induction of apoptosis in human NCI-H460 cells assessed as early apoptotic cells at 50 uM measured after 48 hrs by Annexin V-FITC/PI staining method (reference value: 3.26%); format: functional
# NCI-H460 [17] = assay: Induction of apoptosis in human NCI-H460 cells assessed as necrotic cells at 20 uM measured after 48 hrs by Annexin V-FITC/PI staining method (reference value: 1.62%); format: functional
# [18] = Stability in NCI-H1975 tumor bearing nude mouse model plasma at 1 mg/kg, iv; format: ADME, organism-based; details: in vivo
# NCI-H460 [19] = assay: Induction of apoptosis in human NCI-H460 cells assessed as viable cells at 50 uM measured after 48 hrs by Annexin V-FITC/PI staining method (reference value: 86.7%); format: functional; details: read-out: Activity
# [20] = Cytotoxicity against HUVEC transfected with OE V overexpressing Glut1assessed as decrease in cell viability incubated for 72 hrs by MTT assay; format: toxicity, cell-based; details: human, HUVEC cells transfected with OE V overexpressing Glut1
# How it was run: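 HUVEC kept in DMEM with 10% FBS, made to overexpress Glut-1 (OE) or carry vector (OE V) by lentiviral infection and puromycin selection for 14 days, with Western blot check. Seeded at 4000 cells/well, treated over a concentration range or DMSO for 72 h, then MTT at 570 nm. IC50 taken from at least three replicates.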
# [21] = Toxicity in BALB/c nude mouse xenografted with human NCI-H1975 cells assessed as morphological change in liver at 1 to 2 mg/kg administered ip, qd for 2 weeks; details: in vivo, 336 h
# [22] = Octanol-water partition coefficient, logD of the compound in PBS at pH 7.4 by liquid chromatography based mass spectrometric analysis; format: physicochemical
# How it was run: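 Shake-flask method: 3.0 mg compound dissolved in PBS-saturated n-octanol and rotated 24 h at room temperature. The octanol phase was then mixed with octanol-saturated PBS, rotated another 24 h and centrifuged. Both phases quantified by LC-MS against a standard curve, and log P = log(C octanol/C water).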
structure (smiles),measurement,setting,value
CC(C)[C@]12O[C@H]1[C@@H]1O[C@]13[C@]1(O[C@H]1C[C@H]1C4=C(CC[C@@]13C)C(=O)OC4)[C@@H]2OC(=O)CCC(=O)O[C@H]1C(O)O[C@H](CO)[C@@H](O)[C@@H]1O (some centres not stated),remaining at 72 h,[1],66%
same,Activity,[2],Non-Toxic
same,Activity,NCI-H460 [3],0.85%
same,inhibition in vivo at 1 mg/kg,NCI-H1975 [4],75.4%
same,IC50,NCI-H1975 [5],2.44 µM
same,IC50,NCI-H1975 [6],7.01 µM
same,Activity,[7],Non-Toxic
same,AUC(0-t) at 3 h,[8],83.6 µM·h
same,IC50 at 72 h,[9],1.32 µM
same,Ratio,[10],7.3
same,Activity,[11],Toxic
same,Activity,NCI-H460 [12],Active
same,Activity,[13],Toxic
same,Activity,NCI-H460 [14],Active
same,Activity,[15],Non-Toxic
same,Activity,NCI-H460 [16],50.2%
same,Activity,NCI-H460 [17],4.89%
same,Stability,[18],Unstable
same,viability at 50 µM,NCI-H460 [19],22.7%
same,IC50 at 72 h,[20],9.22 µM
same,Activity,[21],Non-Toxic
same,logD,[22],-0.347
